Measured values taken from ChEMBL document CHEMBL4602731, “A γ-Lactam Siderophore Antibiotic Effective against Multidrug-Resistant Gram-Negative Bacilli” (J Med Chem, 2020).
pIC50: −log10 of the molar value. Converted amounts (≈) assume the structure as drawn.

Tests used:
[1] = test system: Pseudomonas aeruginosa; test: Antimicrobial activity against Pseudomonas aeruginosa clinical isolate in presence of 1 ug/ml iron by standard broth microdilution method
[2] = test system: Pseudomonas aeruginosa; test: Antimicrobial activity against Pseudomonas aeruginosa clinical isolates by standard broth microdilution method; assay type: functional
[3] = target: Penicillin-binding protein 3 (Pseudomonas aeruginosa) (UniProt Q51504); test: Stabilization of Pseudomonas aeruginosa PBP3 assessed as melting temperature at 0.2 mM by DSF thermal shift assay (reference value: 44.1 +/- 0.14 degC)
Chain of Penicillin-binding protein 3 (Pseudomonas aeruginosa) (Q51504 as listed by the source): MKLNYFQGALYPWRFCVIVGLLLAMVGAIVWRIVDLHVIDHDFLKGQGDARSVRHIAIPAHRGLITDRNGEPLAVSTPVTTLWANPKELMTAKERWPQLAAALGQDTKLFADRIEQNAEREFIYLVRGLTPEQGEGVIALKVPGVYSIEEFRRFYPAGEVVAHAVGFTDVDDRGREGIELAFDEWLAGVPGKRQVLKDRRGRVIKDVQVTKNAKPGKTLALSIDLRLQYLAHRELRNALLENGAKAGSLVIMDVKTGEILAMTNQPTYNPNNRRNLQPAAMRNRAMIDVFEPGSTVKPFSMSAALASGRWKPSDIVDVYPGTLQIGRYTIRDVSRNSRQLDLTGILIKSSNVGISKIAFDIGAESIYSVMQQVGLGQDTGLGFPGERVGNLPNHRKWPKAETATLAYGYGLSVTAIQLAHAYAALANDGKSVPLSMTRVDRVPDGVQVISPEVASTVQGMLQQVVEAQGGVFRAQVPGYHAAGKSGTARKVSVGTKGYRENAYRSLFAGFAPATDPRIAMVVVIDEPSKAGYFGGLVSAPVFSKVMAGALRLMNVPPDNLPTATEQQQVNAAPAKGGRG
Procedure, shortened: (§1)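 Ligand at […], ceftazidime at 0.2 mM as positive control; no-ligand control with 1% DMSO. Derivative of fluorescence change plotted against temperature.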

[4] = test system: Pseudomonas aeruginosa; test: Antimicrobial activity against Pseudomonas aeruginosa clinical isolate in presence of 0.1 ug/ml iron by standard broth microdilution method
[5] = test system: Pseudomonas aeruginosa; test: Antimicrobial activity against Pseudomonas aeruginosa clinical isolate in presence of 10 ug/ml iron by standard broth microdilution method
[6] = test system: Pseudomonas aeruginosa; test: Antimicrobial activity against Pseudomonas aeruginosa clinical isolate in absence of iron by standard broth microdilution method
[7] = test system: Klebsiella pneumoniae; test: Antimicrobial activity against Klebsiella pneumoniae clinical isolates by standard broth microdilution method; assay type: functional
[8] = test system: Escherichia coli; test: Antimicrobial activity against Escherichia coli clinical isolates by standard broth microdilution method; assay type: functional
[9] = Inhibition of Acinetobacter baumanni PBP3 assessed as reduction in fluorescence intensity of bocillin labeled protein by SDS-PAGE analysis; parameters: species or system Acinetobacter baumannii
[10] = Stability in pH 7.5 phosphate buffer assessed as compound hydrolysis measured 24 hrs after reconstitution; assay type: physicochemical; details: read-out: Drug degradation
[11] = Substrate activity at VIM-2 (unknown origin) assessed as Kcat/Km ratio for compound hydrolysis by diode array spectrophotometry; assay type: ADME; details: bacteria
[12] = Substrate activity at VIM-2 (unknown origin) assessed as Kcat for compound hydrolysis by diode array spectrophotometry; assay type: ADME; details: bacteria
[13] = Substrate activity at IMP-1 (unknown origin) assessed as Kcat for compound hydrolysis by diode array spectrophotometry; assay type: ADME; details: bacteria
[14] = Substrate activity at IMP-1 (unknown origin) assessed as Kcat/Km ratio for compound hydrolysis by diode array spectrophotometry; assay type: ADME; details: bacteria
[15] = Substrate activity at KPC-2 (unknown origin) assessed as compound hydrolysis at 100 uM by diode array spectrophotometry; assay type: ADME; details: bacteria
[16] = Substrate activity at OXA-23 (unknown origin) assessed as compound hydrolysis at 100 uM by diode array spectrophotometry; assay type: ADME; details: bacteria
[17] = test system: Cytochrome P450; test: Inhibition of CYP450 (unknown origin) at 30 uM; assay type: ADME, protein assay; details: human
[18] = target: Penicillin-binding protein 3 (Pseudomonas aeruginosa) (UniProt Q51504); test: Stabilization of Pseudomonas aeruginosa PBP3 assessed as melting temperature at 1 mM by DSF thermal shift assay (reference value: 44.1 +/- 0.14 degC)
Procedure, shortened: as §1

[19] = Solubility in pH 7.5 phosphate buffer by nephelometry; assay type: physicochemical
Procedure, shortened: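 Solubility in pH 7.5 phosphate buffer, measured by nephelometry.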

[20] = Substrate activity at OXA-24 (unknown origin) assessed as compound hydrolysis at 100 uM by diode array spectrophotometry; assay type: ADME; details: bacteria
[21] = AUClast in CD1 mouse at 50 mg/kg, iv after 2 hrs by HPLC-MS/MS analysis; assay type: ADME, organism-based; parameters: time < 2 hr, dose 50 mg/kg, route intravenous; details: in vivo
Procedure, shortened: (§2)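 CD-1 mice, single IV dose of 50 mg/kg, parallel sampling in groups of 24 animals. Blood is taken by cardiac puncture under isoflurane into lithium heparin or K2EDTA tubes and spun at 2500 × g for 15 min at 4 °C. Plasma is precipitated with acetonitrile and run on HPLC-MS/MS against a spiked-plasma calibration curve with internal standard. Parameters come from noncompartmental analysis.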

[22] = AUC (extrapolated) in CD1 mouse at 50 mg/kg, iv after 2 hrs by HPLC-MS/MS analysis; assay type: ADME, organism-based; details: in vivo
Procedure, shortened: as §2

[23] = target: Prostaglandin G/H synthase 1 (Homo sapiens) (UniProt P23219); test: Inhibition of COX1 (unknown origin) at 30 uM relative to control
Chain of Prostaglandin G/H synthase 1 (Homo sapiens) (P23219 whole entry): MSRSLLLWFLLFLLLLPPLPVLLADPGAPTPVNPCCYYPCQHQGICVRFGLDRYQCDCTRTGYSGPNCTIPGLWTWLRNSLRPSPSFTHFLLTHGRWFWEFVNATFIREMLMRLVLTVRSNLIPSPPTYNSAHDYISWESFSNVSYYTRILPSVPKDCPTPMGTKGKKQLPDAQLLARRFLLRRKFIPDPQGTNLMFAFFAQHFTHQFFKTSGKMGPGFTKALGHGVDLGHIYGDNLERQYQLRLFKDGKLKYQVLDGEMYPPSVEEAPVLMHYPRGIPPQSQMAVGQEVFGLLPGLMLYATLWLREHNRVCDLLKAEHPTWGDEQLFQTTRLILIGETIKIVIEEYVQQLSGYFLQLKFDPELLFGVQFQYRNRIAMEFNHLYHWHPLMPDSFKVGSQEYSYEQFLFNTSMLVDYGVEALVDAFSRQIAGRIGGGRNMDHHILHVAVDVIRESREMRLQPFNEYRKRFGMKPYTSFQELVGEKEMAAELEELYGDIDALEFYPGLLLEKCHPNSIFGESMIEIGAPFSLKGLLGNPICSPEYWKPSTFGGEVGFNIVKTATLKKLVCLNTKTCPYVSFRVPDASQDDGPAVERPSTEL
Procedure, shortened: (§3)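 Safety panel of 44 enzymes, receptors and channels, with compound tested at 30 μM. Percent inhibition is measured.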

[24] = Substrate activity at NDM-1 (unknown origin) assessed as Kcat for compound hydrolysis by diode array spectrophotometry; assay type: ADME; details: bacteria
Procedure, shortened: (§4)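 The compound is the substrate, in molar excess for pseudo-first-order conditions. Hydrolysis is followed spectrophotometrically at Δε336 = −5500 M−1 cm−1 in a 1 cm quartz cuvette.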

[25] = target: Penicillin-binding protein 3 (Pseudomonas aeruginosa, UniProt Q51504); test: Inhibition of Pseudomonas aeruginosa PBP3 assessed as reduction in fluorescence intensity of bocillin labeled protein pre-incubated for 20 mins before bocillin addition by SDS-PAGE analysis
Chain of Penicillin-binding protein 3 (Q51504 whole entry): as the sequence (Q51504 as listed by the source) above

[26] = Stability in pH 7.5 phosphate buffer assessed as compound hydrolysis after 2 weeks at room temperature; assay type: physicochemical; details: read-out: Drug degradation
[27] = test system: Pseudomonas aeruginosa; test: Antimicrobial activity against Pseudomonas aeruginosa PAO1 in presence of 0.1 ug/ml iron by standard broth microdilution method; assay type: functional
Procedure, shortened: (§5)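 CLSI broth microdilution in iron-depleted cation-adjusted Mueller–Hinton broth, made by cation-exchange resin treatment, with an inoculum of 6 × 10^4 CFU/mL. For the iron series, soluble iron is added to the depleted medium. Total iron in the tested media is expected to be 0.02, 0.12, 1.02 and 10.02 μg/mL.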

[28] = Half life human liver microsomes; assay type: ADME, Microsome
[29] = test system: Hepatocyte; test: Toxicity in human primary hepatocytes at 100 uM incubated for 72 hrs; assay type: cell-based
Procedure, shortened: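 Primary human hepatocytes exposed to compound at a maximum of 100 μM for 72 h.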

[30] = Initial drug concentration in CD1 mouse at 50 mg/kg, iv after 2 hrs by HPLC-MS/MS analysis; assay type: ADME, organism-based; details: in vivo
Procedure, shortened: as §2

[31] = Half life CD1 mouse liver microsomes; assay type: ADME, Microsome
[32] = Half life in CD1 mouse at 50 mg/kg, iv after 2 hrs by HPLC-MS/MS analysis; assay type: ADME, organism-based; details: in vivo
Procedure, shortened: as §2

[33] = test system: Pseudomonas aeruginosa; test: Antimicrobial activity against Pseudomonas aeruginosa PAO1 in presence of 1 ug/ml iron by standard broth microdilution method; assay type: functional
Procedure, shortened: (§6)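 MICs by CLSI broth microdilution, inoculum 6 × 10^4 CFU/mL, in cation-adjusted Mueller–Hinton broth iron-depleted with cation-exchange resin (reported to leave 0.02 μg/mL iron). Soluble iron added back; total media iron expected 0.02, 0.12, 1.02 and 10.02 μg/mL.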

[34] = target: Voltage-gated inwardly rectifying potassium channel KCNH2 (Homo sapiens, UniProt Q12809); test: Binding affinity to human ERG at 30 uM
Chain of Voltage-gated inwardly rectifying potassium channel KCNH2 (Q12809 whole entry): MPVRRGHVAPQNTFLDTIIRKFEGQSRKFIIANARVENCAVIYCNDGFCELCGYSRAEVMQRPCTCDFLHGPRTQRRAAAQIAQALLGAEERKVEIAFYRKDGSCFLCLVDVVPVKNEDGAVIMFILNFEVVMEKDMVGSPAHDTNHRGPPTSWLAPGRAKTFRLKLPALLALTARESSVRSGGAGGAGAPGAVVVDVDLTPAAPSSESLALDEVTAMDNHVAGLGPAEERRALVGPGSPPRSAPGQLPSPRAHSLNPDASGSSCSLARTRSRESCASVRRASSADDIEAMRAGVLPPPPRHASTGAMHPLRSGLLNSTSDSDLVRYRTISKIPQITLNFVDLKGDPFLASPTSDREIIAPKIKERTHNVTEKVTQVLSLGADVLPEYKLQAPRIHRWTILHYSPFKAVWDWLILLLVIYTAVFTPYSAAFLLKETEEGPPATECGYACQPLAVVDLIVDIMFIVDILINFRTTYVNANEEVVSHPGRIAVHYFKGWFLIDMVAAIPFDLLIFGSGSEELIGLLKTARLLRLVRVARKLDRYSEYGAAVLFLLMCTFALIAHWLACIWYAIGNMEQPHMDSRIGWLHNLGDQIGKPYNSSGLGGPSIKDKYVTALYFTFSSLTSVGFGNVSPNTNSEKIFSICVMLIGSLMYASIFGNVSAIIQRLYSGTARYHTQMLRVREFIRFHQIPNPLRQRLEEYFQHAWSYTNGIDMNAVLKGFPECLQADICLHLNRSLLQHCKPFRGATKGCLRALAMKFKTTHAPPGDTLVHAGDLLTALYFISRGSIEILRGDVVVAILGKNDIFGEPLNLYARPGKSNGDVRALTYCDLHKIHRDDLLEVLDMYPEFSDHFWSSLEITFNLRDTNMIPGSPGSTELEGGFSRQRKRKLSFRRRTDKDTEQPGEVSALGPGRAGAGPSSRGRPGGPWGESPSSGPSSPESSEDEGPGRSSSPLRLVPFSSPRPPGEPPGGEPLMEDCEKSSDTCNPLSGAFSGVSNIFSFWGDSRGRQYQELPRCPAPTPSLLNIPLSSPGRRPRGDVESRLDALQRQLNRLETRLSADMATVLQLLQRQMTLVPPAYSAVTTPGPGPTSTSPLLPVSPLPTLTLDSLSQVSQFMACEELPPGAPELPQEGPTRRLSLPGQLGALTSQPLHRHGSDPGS

[35] = AUC (infinity) in CD1 mouse at 50 mg/kg, iv after 2 hrs by HPLC-MS/MS analysis; assay type: ADME, organism-based; parameters: dose 50 mg/kg, route intravenous, time infinity; details: in vivo
Procedure, shortened: as §2

[36] = target: Penicillin-binding protein 3 (Pseudomonas aeruginosa) (UniProt Q51504); test: Stabilization of Pseudomonas aeruginosa PBP3 assessed as increase in melting temperature at 1 mM by DSF thermal shift assay
[37] = Volume of distribution at steady state in CD1 mouse at 50 mg/kg, iv after 2 hrs by HPLC-MS/MS analysis; assay type: ADME, organism-based; details: in vivo
Procedure, shortened: as §2

[38] = Substrate activity at PER-2 (unknown origin) assessed as compound hydrolysis at 100 uM by diode array spectrophotometry; assay type: ADME; details: bacteria
[39] = Plasma concentration CD1 mouse at 50 mg/kg, iv after 2 hrs by HPLC-MS/MS analysis; assay type: ADME, organism-based
Procedure, shortened: as §2

[40] = test system: Pseudomonas aeruginosa; test: Antimicrobial activity against Pseudomonas aeruginosa PAO1 in presence of 10 ug/ml iron by standard broth microdilution method; assay type: functional
Procedure, shortened: as §6

[41] = Substrate activity at NDM-1 (unknown origin) assessed as Kcat/Km ratio for compound hydrolysis by diode array spectrophotometry; assay type: ADME; details: bacteria
Procedure, shortened: as §4

[42] = target: cGMP-inhibited 3',5'-cyclic phosphodiesterase 3A (Homo sapiens) (UniProt Q14432); test: Inhibition of PDE3A (unknown origin) at 30 uM relative to control
Chain of cGMP-inhibited 3',5'-cyclic phosphodiesterase 3A (Homo sapiens) (Q14432 whole entry): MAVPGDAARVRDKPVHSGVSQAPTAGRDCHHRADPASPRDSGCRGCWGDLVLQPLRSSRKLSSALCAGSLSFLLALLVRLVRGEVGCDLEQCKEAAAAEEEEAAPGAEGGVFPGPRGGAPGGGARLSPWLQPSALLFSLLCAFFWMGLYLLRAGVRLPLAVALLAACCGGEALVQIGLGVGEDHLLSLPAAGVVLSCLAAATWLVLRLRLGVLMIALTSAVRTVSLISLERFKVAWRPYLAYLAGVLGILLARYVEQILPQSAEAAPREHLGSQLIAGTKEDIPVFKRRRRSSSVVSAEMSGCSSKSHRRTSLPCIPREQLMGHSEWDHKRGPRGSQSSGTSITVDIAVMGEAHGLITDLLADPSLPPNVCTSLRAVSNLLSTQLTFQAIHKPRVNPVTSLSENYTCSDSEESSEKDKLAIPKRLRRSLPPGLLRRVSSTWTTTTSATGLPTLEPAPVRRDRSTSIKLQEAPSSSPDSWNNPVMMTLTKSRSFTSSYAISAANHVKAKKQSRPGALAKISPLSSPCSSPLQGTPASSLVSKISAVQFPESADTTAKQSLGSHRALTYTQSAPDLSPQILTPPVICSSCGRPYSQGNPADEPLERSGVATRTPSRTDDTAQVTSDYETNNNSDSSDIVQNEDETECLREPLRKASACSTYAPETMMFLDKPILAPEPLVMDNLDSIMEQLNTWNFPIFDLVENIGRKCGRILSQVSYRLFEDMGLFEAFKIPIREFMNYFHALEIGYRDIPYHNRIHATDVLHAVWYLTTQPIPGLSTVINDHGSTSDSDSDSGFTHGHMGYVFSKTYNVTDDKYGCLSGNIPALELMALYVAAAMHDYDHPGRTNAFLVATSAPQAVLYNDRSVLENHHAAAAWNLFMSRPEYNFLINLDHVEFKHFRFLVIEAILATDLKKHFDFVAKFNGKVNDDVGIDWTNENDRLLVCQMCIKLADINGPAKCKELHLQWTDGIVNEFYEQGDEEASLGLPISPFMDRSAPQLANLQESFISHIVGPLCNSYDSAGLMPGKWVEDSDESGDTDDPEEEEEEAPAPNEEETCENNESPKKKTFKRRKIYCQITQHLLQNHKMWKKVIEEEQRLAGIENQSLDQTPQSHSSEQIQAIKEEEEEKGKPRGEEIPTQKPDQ
Procedure, shortened: as §3

[43] = test system: Pseudomonas aeruginosa; test: Antimicrobial activity against Pseudomonas aeruginosa PAO1 in absence of iron by standard broth microdilution method; assay type: functional
Procedure, shortened: as §5

`CC(C)(O/N=C(\C(=O)N[C@@H]1C(=O)N2C(C(=O)[O-])=C(C[n+]3ccccc3)CS[C@H]12)c1csc(N)n1)C(=O)O` [CEFTAZIDIME] showed an MIC [1] of 1 µg/mL, an MIC50 [2] of 4 µg/mL (≈ 7.32 µM) and an MIC90 [2] of over 16 µg/mL. The Tm [3] was 56.5 °C, the MIC [4] was 1 µg/mL and the MIC [5] was 1 µg/mL. It also gave an MIC [6] of 1 µg/mL (≈ 1.83 µM), an MIC50 [7] of over 64 µg/mL and an MIC90 [7] of over 64 µg/mL. For the same molecule, the MIC50 [8] was 2 µg/mL (≈ 3.66 µM) and the MIC90 [8] was over 16 µg/mL.
`C[C@@H](O)[C@H]1C(=O)N2C(C(=O)O)=C(S[C@@H]3CN[C@H](CNS(N)(=O)=O)C3)[C@H](C)[C@H]12` [DORIPENEM] gave a pIC50 [9] of 5.64.
In the case of `C[C@@H](O)[C@H]1C(=O)N2C(C(=O)O)=C(S[C@@H]3CN[C@H](C(=O)N(C)C)C3)[C@H](C)[C@H]12` [MEROPENEM], the MIC50 [2] was 2 µg/mL (≈ 5.22 µM), the MIC90 [2] was over 8 µg/mL and the degraded at 24 h [10] was over 30%. The MIC50 [7] was 16 µg/mL (≈ 41.7 µM), the MIC90 [7] was over 64 µg/mL and the MIC50 [8] was at most 1 µg/mL. For the same molecule, the MIC90 [8] was 8 µg/mL (≈ 20.9 µM).
For `C[C@@H](O)[C@H]1C(=O)N2C(C(=O)O)=C(SCCN=CN)C[C@H]12` [IMIPENEM ANHYDROUS], the Kcat/Km [11] was 6.7e+06 M⁻¹ s⁻¹, the Kcat [12] was 57 s⁻¹ and the Kcat [13] was 36 s⁻¹. The Kcat/Km [14] was 3.2e+06 M⁻¹ s⁻¹.
With `NC(=O)[C@@H]1CC[C@@H]2CN1C(=O)N2OS(=O)(=O)O` [AVIBACTAM] the MIC50 [2] was 4 µg/mL (≈ 15.1 µM), the MIC90 [2] was over 32 µg/mL and the MIC50 [7] was 0.5 µg/mL (≈ 1.89 µM). It also gave an MIC90 [7] of 2 µg/mL (≈ 7.54 µM).
With `CC(C)(O/N=C(\C(=O)N[C@H]1CN2CC(C(=O)NCCN3C(=O)c4cc(O)c(O)cc4C3=O)=C(C(=O)O)N2C1=O)c1csc(N)n1)C(=O)O` the MIC [1] was over 16 µg/mL, the Activity [15] was “Not Active” and the Activity [16] was “Not Active”. The MIC50 [2] was 1 µg/mL (≈ 1.46 µM), the MIC90 [2] was 8 µg/mL (≈ 11.7 µM) and the “inhibition (INH)” value [17] was “Not Active”. For the same molecule, the Tm [18] was 51 °C, the solubility kinetic [19] was over 100 µM and the Activity [20] was “Not Active”. The AUClast [21] was 55866 ng·h/mL, the “%AUCextra” value [22] was 3% and the inhibition [23] was 63%. It also gave a Kcat [24] of 7 s⁻¹, a Kcat/Km [11] of 20000 M⁻¹ s⁻¹ and a pIC50 [25] of 5.60. For the same molecule, the MIC [5] was over 16 µg/mL, the degraded at 336 h [26] was 4% and the MIC [27] was 2 µg/mL. It also gave an MIC [6] of 0.5 µg/mL (≈ 0.728 µM), a Kcat [12] of 20 s⁻¹ and a t1/2 [28] of over 1 h. For the same molecule, the Activity [29] was “Non-Toxic”, the C0 [30] was 200844 ng/mL and the Kcat [13] was 5 s⁻¹. It also gave an MIC50 [7] of 1 µg/mL (≈ 1.46 µM), a t1/2 [31] of over 1 h and a t1/2 [32] of 11 h. The MIC [33] was 16 µg/mL, the Activity [34] was “Not Active” and the AUC [35] was 57791 ng·h/mL. The ΔTm [36] was 7 °C, the Vdss [37] was 2 L/kg and the Activity [38] was “Not Active”. For the same molecule, the concentration at 2 h [39] was 1400 ng/mL, the Kcat/Km [14] was 70000 M⁻¹ s⁻¹ and the MIC [40] was over 16 µg/mL. The Kcat/Km [41] was 20000 M⁻¹ s⁻¹, the MIC50 [8] was 1 µg/mL (≈ 1.46 µM) and the inhibition [42] was 66%.
`CC(C)(O/N=C(\C(=O)N[C@@H]1C(=O)N2C(C(=O)[O-])=C(C[N+]3(CCNC(=O)c4ccc(O)c(O)c4Cl)CCCC3)CS[C@H]12)c1csc(N)n1)C(=O)O` [CEFIDEROCOL] gave an MIC [1] of 0.25 µg/mL, an MIC [4] of 0.13 µg/mL and an MIC [5] of 1 µg/mL. For the same molecule, the MIC [43] was 0.06 µg/mL (≈ 0.0798 µM), the MIC [6] was 0.13 µg/mL (≈ 0.173 µM) and the MIC [33] was 0.5 µg/mL. It also gave an MIC [40] of 2 µg/mL.
